The text below walks through data of ChEMBL document CHEMBL1158546, “Discovery of novel and potent leukotriene B4 receptor antagonists. Part 1” (J Med Chem, 2010).

Experiment [1] addresses Leukotriene B4 receptor 1 (Homo sapiens, UniProt Q15722). Kind of experiment: Antagonist activity at BLT1 receptor expressed in human HL60 cells assessed as inhibition of LTB4-stimulated calcium flux after 30 mins. It counts as functional, cell-based, HL-60. The method in brief:
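HL-60 cells grown in RPMI-1640 with 20% FBS were plated at 2.0 × 10^5 cells/ml with 1 μM retinoic acid. They were dye-loaded in HBSS/20 mM HEPES/5 mM probenecid (0.05% BSA in the replacement buffer) for 1 h at 37 C. Compound (5 × 10^-11 to 3 × 10^-6 M final) was added for 30 min at room temperature, then 0.5 μM LTB4. Fluorescence was read every 1.5 s for 100 s and peak increase scored as % inhibition versus DMSO control.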

In the next experiment the test system is Neutrophil. Kind of experiment: Inhibition of LTB4-stimulated human neutrophils migration after 30 mins by using CyQuant GR fluorescent dye. It counts as functional, cell-based. An outline of the steps:
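Human blood neutrophils (95-97% pure, isolated over Lympholyte-poly) at 5 × 10^6 cells/mL were preincubated with compound (3 × 10^-12 to 1 × 10^-6 M final) for 30 min at 37 C. Migration toward 100 ng/mL LTB4 across a polycarbonate membrane ran 90 min at 37 C. Migrated cells were lysed with CyQuant GR and read at 480/520 nm. IC50 was taken from a sigmoidal fit of % inhibition.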

Setting [2] is: Homo sapiens, Neutrophil, 0.5 h, read-out: IC50.

Chain of Leukotriene B4 receptor 1 (Q15722 whole entry): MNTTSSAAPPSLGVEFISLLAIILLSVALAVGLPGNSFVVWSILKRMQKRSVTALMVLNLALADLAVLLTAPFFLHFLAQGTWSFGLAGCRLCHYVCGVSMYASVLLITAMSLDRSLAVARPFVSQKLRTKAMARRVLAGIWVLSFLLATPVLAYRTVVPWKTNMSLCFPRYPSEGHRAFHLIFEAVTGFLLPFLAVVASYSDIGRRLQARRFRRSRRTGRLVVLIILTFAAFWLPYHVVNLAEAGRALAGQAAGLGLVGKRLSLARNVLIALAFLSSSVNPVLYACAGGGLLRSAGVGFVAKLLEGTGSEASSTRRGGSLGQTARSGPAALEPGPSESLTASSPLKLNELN

On to `COc1ccc(-c2cc(OCCCCCCc3cccc(OCCCC(=O)O)c3CCC(=O)O)cc(-c3ccc(OC)cc3)c2)cc1`, for which the half-maximal inhibitory concentration (IC50) (usually the concentration at which inhibition is half-maximal) in experiment [1] (read-out: IC50) came out at 31.1 nM.
As to `COc1ccc(-c2cc(OCCCCCCc3cccc(OCCCC(=O)O)c3CCC(=O)O)cc(-c3ccc4c(c3)OCO4)c2)cc1`, the IC50 in experiment [1] (read-out: IC50) worked out at 3.27 nM.
For the molecule `O=C(O)CCCOc1cccc(CCCCCCOc2cc(-c3ccc(F)cc3)cc(-c3ccc(F)cc3)c2)c1CCC(=O)O`, the half-inhibitory concentration (IC50) in experiment [1] (read-out: IC50) was found to be 8.5 nM.
As for `O=C(O)CCCOc1cccc(CCCCCCOc2cc(-c3ccc(F)cc3)cc(-c3ccc4c(c3)OCCO4)c2)c1CCC(=O)O`, in experiment [1] (read-out: IC50), the half-inhibitory concentration (IC50) is 60.2 nM.
On the same count and under the same terms, with `O=C(O)CCCOc1cccc(CCCCCCOc2cc(-c3cccc(F)c3)cc(-c3ccc4[nH]ccc4c3)c2)c1CCC(=O)O` the figure was 14 nM.
For `O=C(O)CCCOc1cccc(CCCCCCOc2cc(-c3ccsc3)cc(-c3ccnc(Cl)c3)c2)c1CCC(=O)O`, in experiment [1] (read-out: IC50), the IC50 was determined as 0.57 nM.
For the molecule `O=C(O)CCCOc1cccc(CCCCCCOc2cc(-c3ccc4c(c3)OCO4)cc(-c3ccc4c(c3)OCO4)c2)c1CCC(=O)O`, the IC50 in experiment [1] (read-out: IC50) is 5.39 nM.
Take `O=C(O)CCCOc1cccc(CCCCCCOc2cc(-c3cncnc3)cc(-c3ccc4c(c3)OCO4)c2)c1CCC(=O)O`: the results for the half-inhibitory concentration (IC50) (in experiment [1] (read-out: IC50); in the experiment with Neutrophil (setting [2])) were 0.38 nM and 0.2 nM, respectively.
For `CCc1cc(C(C)=O)c(O)cc1OCCCCCC(C)(C)c1nn[nH]n1` [LY-255283], the concentration for half-maximal inhibition (IC50) entry (in experiment [1] (hl-60); in the experiment on Neutrophil (neutrophil)) was “Not Active” each time.
`O=C(O)CCCOc1cccc(CCCCCCOc2cc(-c3ccncc3)cc(-c3ccc4c(c3)OCO4)c2)c1CCC(=O)O`: the IC50 in experiment [1] (read-out: IC50) turned out to be 0.22 nM; with Neutrophil (setting [2]) it was 0.1 nM.
In the same order, the values of `O=C(O)CCCOc1cccc(CCCCCCOc2cc(-c3cncnc3)cc(-c3ccsc3)c2)c1CCC(=O)O` are 0.39 nM and 20 nM.
In the case of `O=C(O)CCCOc1cccc(CCCCCCOc2cc(-c3cncnc3)cc(-c3cncnc3)c2)c1CCC(=O)O`, the IC50 in experiment [1] (read-out: IC50) came out at 5.35 nM.
On to `O=C(O)CCCOc1cccc(CCCCCCOc2cc(-c3ccncc3)cc(-c3ccsc3)c2)c1CCC(=O)O`, for which the half-inhibitory concentration (IC50) in experiment [1] (read-out: IC50) amounted to 0.2 nM.
Consider `O=C(O)CCCOc1cccc(CCCCCCOc2cc(-c3ccccc3)cc(-c3ccsc3)c2)c1CCC(=O)O`, for which the results for the 50% inhibitory concentration (IC50) (in experiment [1] (read-out: IC50); in the experiment with Neutrophil (setting [2])) were 0.36 nM and 0.2 nM, respectively.
Turning to `O=C(O)CCCOc1cccc(CCCCCCOc2cc(-c3ccc4c(c3)OCCO4)cc(-c3ccc4c(c3)OCCO4)c2)c1CCC(=O)O`, in experiment [1] (read-out: IC50), the IC50 amounted to 140 nM.
Consider `O=C(O)CCCOc1cccc(CCCCCCOc2cc(-c3ccccc3)cc(-c3ccc4c(c3)OCO4)c2)c1CCC(=O)O`, for which the IC50 came to 0.58 nM in experiment [1] (read-out: IC50) and 0.7 nM in the experiment on Neutrophil (setting [2]).
In the case of `O=C(O)CCCOc1cccc(CCCCCCOc2cc(-c3ccncc3)cc(-c3cccc(F)c3)c2)c1CCC(=O)O`, the 50% inhibitory concentration (IC50) in experiment [1] (read-out: IC50) was 0.18 nM; with Neutrophil (setting [2]) it was 0.2 nM.
`O=C(O)CCCOc1cccc(CCCCCCOc2cc(-c3ccsc3)cc(-c3ccsc3)c2)c1CCC(=O)O`: the half-maximal inhibitory concentration (IC50) in experiment [1] (read-out: IC50) turned out to be 0.58 nM.
